Assay results reported in ChEMBL document CHEMBL1152490, “SAR study of clubbed [1,2,4]-triazolyl with fluorobenzimidazoles as antimicrobial and antituberculosis agents” (Eur J Med Chem, 2009).
≈ marks a conversion by molar mass, not a printed value.

Assays:
Staphylococcus aureus = test: Antimicrobial activity against Staphylococcus aureus after 24 hrs by agar well diffusion assay; assay type: functional
Summary of the method: (§1)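 Agar well diffusion with modifications, gentamycin as reference standard. Wells 10 mm in diameter punched in agar plates with a sterile steel borer. Strains were kept on agar medium. Compounds were dissolved and applied at 0.5% to 1.0%. Incubation at 24–28 °C for 24 h, then bacterial inhibition was scored.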

Pseudomonas aeruginosa = test: Antimicrobial activity against Pseudomonas aeruginosa after 24 hrs by agar well diffusion assay; assay type: functional; summary of the method: as §1
Escherichia coli = test: Antimicrobial activity against Escherichia coli after 24 hrs by agar well diffusion assay; assay type: functional; summary of the method: as §1
[1] = tested on: Salmonella enterica subsp. enterica; test: Antimicrobial activity against Salmonella typhosa after 24 hrs by agar well diffusion assay; assay type: functional, Salmonella enterica subsp. enterica serovar Typhi
Summary of the method: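 Agar well diffusion, modified; wells punched with a 10 mm sterile borer. Test compounds applied on impregnated sterile disks at concentrations of 0.5% to 1.0%, with gentamycin as reference standard. Plates incubated at 24–28 °C for 24 h, then bacterial inhibition scored.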

[2] = Cytotoxicity against african green monkey Vero C1008 cells at 6.25 to 50 µg/ml by neutral red uptake assay; assay type: cell-based; details: chlorocebus sabaeus
[3] = tested on: Mycobacterium tuberculosis; test: Antitubercular activity against Mycobacterium tuberculosis H37Rv by microplate alamar blue assay; assay type: functional
Summary of the method: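 Compounds active in the primary screen were retested at lower concentrations against M. tuberculosis H37Rv by microplate Alamar Blue assay. MIC taken as the lowest concentration giving a 95% fall in fluorescence relative to controls. Rifampin was the reference compound.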

[4] = tested on: Mycobacterium tuberculosis; test: Antitubercular activity against Mycobacterium tuberculosis H37Rv at 6.25 […] by microplate alamar blue assay; assay type: functional
Summary of the method: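 M. tuberculosis H37Rv (ATCC 27294) in BACTEC 12B medium, primary screen by broth microdilution microplate Alamar Blue assay at a single concentration of […]. Fluorescent compounds were tested instead in the BACTEC 460 radiometric system.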

## Cn1c(-c2ccc(-n3cncn3)cc2)nc2c(F)cc(F)cc21
Staphylococcus aureus
  inhibition zone (IZ): 28 mm
Pseudomonas aeruginosa
  inhibition zone (IZ): 26 mm
Escherichia coli
  inhibition zone (IZ): 21 mm
[1]
  inhibition zone (IZ): 19 mm
[2]
  Activity: Non-toxic
[3]
  MIC: < 6.25 mg/L

## Fc1ccc(Cn2c(-c3ccc(-n4cncn4)cc3)nc3c(F)cc(F)cc32)cc1
[4]
  growth inhibition (GI): 96%
Staphylococcus aureus
  inhibition zone (IZ): 25 mm
Pseudomonas aeruginosa
  inhibition zone (IZ): 23 mm
Escherichia coli
  inhibition zone (IZ): 19 mm
[1]
  inhibition zone (IZ): 21 mm
[2]
  Activity: Non-toxic
[3]
  MIC: 3.13 mg/L (≈ 7.72 µM)

## N#CCn1c(-c2ccc(-n3cncn3)cc2)nc2c(F)cc(F)cc21
[4]
  growth inhibition (GI): 96%
Staphylococcus aureus
  inhibition zone (IZ): 27 mm
Pseudomonas aeruginosa
  inhibition zone (IZ): 26 mm
Escherichia coli
  inhibition zone (IZ): 24 mm
[1]
  inhibition zone (IZ): 20 mm
[2]
  Activity: Non-toxic
[3]
  MIC: 1.56 mg/L (≈ 4.64 µM)

## Fc1cc(F)c2nc(-c3ccc(-n4cncn4)cc3)n(Cc3cccc(Cl)c3)c2c1
[4]
  growth inhibition (GI): 96%
Staphylococcus aureus
  inhibition zone (IZ): 26 mm
Pseudomonas aeruginosa
  inhibition zone (IZ): 22 mm
Escherichia coli
  inhibition zone (IZ): 19 mm
[1]
  inhibition zone (IZ): 18 mm
[2]
  Activity: Non-toxic
[3]
  MIC: 0.58 mg/L (≈ 1.37 µM)

## C=CCn1c(-c2ccc(-n3cncn3)cc2)nc2c(F)cc(F)cc21
Staphylococcus aureus
  inhibition zone (IZ): 20 mm
Pseudomonas aeruginosa
  inhibition zone (IZ): 22 mm
Escherichia coli
  inhibition zone (IZ): 23 mm
[1]
  inhibition zone (IZ): 23 mm
[2]
  Activity: Non-toxic
[3]
  MIC: < 6.25 mg/L

## CO[C@H]1/C=C/O[C@@]2(C)Oc3c(C)c(O)c4c(O)c(c(/C=N/N5CCN(C)CC5)c(O)c4c3C2=O)NC(=O)/C(C)=C\C=C\[C@H](C)[C@H](O)[C@@H](C)[C@@H](O)[C@@H](C)[C@H](OC(C)=O)[C@@H]1C [RIFAMPIN]
[4]
  growth inhibition (GI): 96%
[3]
  MIC: 0.015 mg/L (≈ 0.0182 µM)

## GENTAMICIN
Escherichia coli
  inhibition zone (IZ): 31 mm
[1]; Salmonella enterica subsp. enterica serovar Typhi
  inhibition zone (IZ): 30 mm

## Cc1ccc(S(=O)(=O)n2c(-c3ccc(-n4cncn4)cc3)nc3c(F)cc(F)cc32)cc1
Staphylococcus aureus
  inhibition zone (IZ): 14 mm
Pseudomonas aeruginosa
  inhibition zone (IZ): 12 mm
Escherichia coli
  inhibition zone (IZ): 16 mm
[1]
  inhibition zone (IZ): 16 mm
[2]
  Activity: Non-toxic
[3]
  MIC: < 6.25 mg/L

## Cc1ccccc1Cn1c(-c2ccc(-n3cncn3)cc2)nc2c(F)cc(F)cc21
Staphylococcus aureus
  inhibition zone (IZ): 19 mm
Pseudomonas aeruginosa
  inhibition zone (IZ): 21 mm
Escherichia coli
  inhibition zone (IZ): 18 mm
[1]
  inhibition zone (IZ): 14 mm
[2]
  Activity: Non-toxic
[3]
  MIC: < 6.25 mg/L

## Cc1cccc(Cn2c(-c3ccc(-n4cncn4)cc3)nc3c(F)cc(F)cc32)c1
Staphylococcus aureus
  inhibition zone (IZ): 21 mm
Pseudomonas aeruginosa
  inhibition zone (IZ): 18 mm
Escherichia coli
  inhibition zone (IZ): 18 mm
[1]
  inhibition zone (IZ): 16 mm
[2]
  Activity: Non-toxic
[3]
  MIC: < 6.25 mg/L

## CCCn1c(-c2ccc(-n3cncn3)cc2)nc2c(F)cc(F)cc21
Staphylococcus aureus
  inhibition zone (IZ): 21 mm
Pseudomonas aeruginosa
  inhibition zone (IZ): 23 mm
Escherichia coli
  inhibition zone (IZ): 18 mm
[1]
  inhibition zone (IZ): 19 mm
[2]
  Activity: Non-toxic
[3]
  MIC: < 6.25 mg/L

## Fc1cc(F)c2nc(-c3ccc(-n4cncn4)cc3)n(Cc3cccc(C(F)(F)F)c3)c2c1
Staphylococcus aureus
  inhibition zone (IZ): 22 mm
Pseudomonas aeruginosa
  inhibition zone (IZ): 21 mm
Escherichia coli
  inhibition zone (IZ): 20 mm
[1]
  inhibition zone (IZ): 18 mm
[2]
  Activity: Non-toxic
[3]
  MIC: < 6.25 mg/L

## COc1cccc(Cn2c(-c3ccc(-n4cncn4)cc3)nc3c(F)cc(F)cc32)c1
[4]
  growth inhibition (GI): 96%
Staphylococcus aureus
  inhibition zone (IZ): 24 mm
Pseudomonas aeruginosa
  inhibition zone (IZ): 22 mm
Escherichia coli
  inhibition zone (IZ): 22 mm
[1]
  inhibition zone (IZ): 21 mm
[2]
  Activity: Non-toxic
[3]
  MIC: 3.13 mg/L (≈ 7.5 µM)

## CCn1c(-c2ccc(-n3cncn3)cc2)nc2c(F)cc(F)cc21
Staphylococcus aureus
  inhibition zone (IZ): 23 mm
Pseudomonas aeruginosa
  inhibition zone (IZ): 18 mm
Escherichia coli
  inhibition zone (IZ): 16 mm
[1]
  inhibition zone (IZ): 14 mm
[2]
  Activity: Non-toxic
[3]
  MIC: < 6.25 mg/L

## Fc1cccc(Cn2c(-c3ccc(-n4cncn4)cc3)nc3c(F)cc(F)cc32)c1
[4]
  growth inhibition (GI): 96%
Staphylococcus aureus
  inhibition zone (IZ): 29 mm
Pseudomonas aeruginosa
  inhibition zone (IZ): 26 mm
Escherichia coli
  inhibition zone (IZ): 22 mm
[1]
  inhibition zone (IZ): 24 mm
[2]
  Activity: Non-toxic
[3]
  MIC: 0.36 mg/L (≈ 0.888 µM)

## Fc1cc(F)c2nc(-c3ccc(-n4cncn4)cc3)n(Cc3ccccc3)c2c1
Staphylococcus aureus
  inhibition zone (IZ): 19 mm
Pseudomonas aeruginosa
  inhibition zone (IZ): 20 mm
Escherichia coli
  inhibition zone (IZ): 15 mm
[1]
  inhibition zone (IZ): 13 mm
[2]
  Activity: Non-toxic
[3]
  MIC: < 6.25 mg/L

## C#CCn1c(-c2ccc(-n3cncn3)cc2)nc2c(F)cc(F)cc21
[4]
  growth inhibition (GI): 96%
Staphylococcus aureus
  inhibition zone (IZ): 25 mm
Pseudomonas aeruginosa
  inhibition zone (IZ): 23 mm
Escherichia coli
  inhibition zone (IZ): 21 mm
[1]
  inhibition zone (IZ): 24 mm
[2]
  Activity: Non-toxic
[3]
  MIC: 3.13 mg/L (≈ 9.33 µM)
